Tests used:
A549 [1] = assay: Antiproliferative activity against human A549 cells assessed as inhibition of cell growth measured after 72 hrs by MTT assay; assay type: functional, cell-based; details: A549, 72 h
How it was run: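 Cells were seeded at 4000–5000/well and held 24 h at 37 °C in 5% CO2. Compounds were added at the indicated final concentrations and incubated 72 h. MTT was added (5 mg/mL in PBS, stated as final) for 4 h at 37 °C. Formazan was dissolved in DMSO and absorbance read at 490 nm. The 50% growth-inhibitory concentration is the mean of three independent experiments ± SE.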

[2] = target: ALK tyrosine kinase receptor (Homo sapiens) (UniProt Q9UM73); assay: Inhibition of GST-tagged human ALK expressed in baculovirus expression system at 1 uM by Selectscreen kinase assay
How it was run: (§1)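 Single-point screen at 1 μM final against a panel of 25 kinases using a commercial profiling service; mean of three independent experiments each run in triplicate.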

[3] = target: Tyrosine-protein kinase BTK (Homo sapiens) (UniProt Q06187); assay: Inhibition of His-tagged full length, recombinant human BTK expressed in baculovirus expression system at 1 uM by Selectscreen kinase assay; how it was run: as §1
[4] = target: Serine/threonine-protein kinase B-raf (Homo sapiens) (UniProt P15056); assay: Inhibition of GST-tagged human full length BRAF expressed in baculovirus expression system at 1 uM by Selectscreen kinase assay; how it was run: as §1
[5] = target: Calcium/calmodulin-dependent protein kinase kinase 2 (Homo sapiens) (UniProt Q96RR4); assay: Inhibition of GST-tagged full length human CAMKK2 expressed in baculovirus expression system at 1 uM by Selectscreen kinase assay
How it was run: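 Commercial SelectScreen profiling panel of 25 kinases, test compound at 1 μM. Values are the mean of three independent experiments, each run in triplicate.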

[6] = target: Fibroblast growth factor receptor 4 (Homo sapiens) (UniProt P22455); assay: Inhibition of His-tagged human FGFR4 cytoplasmic domain expressed in baculovirus expression system at 1 uM by Selectscreen kinase assay; how it was run: as §1
[7] = target: Homeodomain-interacting protein kinase 3 (Homo sapiens) (UniProt Q9H422); assay: Inhibition of His-tagged human HIPK3 catalytic domain expressed in baculovirus expression system at 1 uM by Selectscreen kinase assay; how it was run: as §1
[8] = target: Dual specificity mitogen-activated protein kinase kinase 1 (Homo sapiens) (UniProt Q02750); assay: Inhibition of His-tagged full length human MEK1 expressed in baculovirus expression system at 1 uM by Selectscreen kinase assay; how it was run: as §1
[9] = target: Mitogen-activated protein kinase 1 (Homo sapiens) (UniProt P28482); assay: Inhibition of GST-tagged full length human ERK2 expressed in Escherichia coli at 1 uM by Selectscreen kinase assay; how it was run: as §1
[10] = target: Serine/threonine-protein kinase PAK 1 (Homo sapiens) (UniProt Q13153); assay: Inhibition of GST-tagged full length human PAK1 expressed in baculovirus expression system at 1 uM by Selectscreen kinase assay; how it was run: as §1
[11] = target: Proto-oncogene tyrosine-protein kinase receptor Ret (Homo sapiens) (UniProt P07949); assay: Inhibition of GST-tagged human RET cytoplasmic domain expressed in baculovirus expression system at 1 uM by Selectscreen kinase assay; how it was run: as §1
[12] = target: Rho-associated protein kinase 1 (Homo sapiens) (UniProt Q13464); assay: Inhibition of GST-tagged recombinant human ROCK1 catalytic domain (1-535) expressed in baculovirus expression system at 1 uM by Selectscreen kinase assay; how it was run: as §1
MDA-MB-231 [13] = assay: Induction of apoptosis in human MDA-MB-231 cells assessed as viable cells at 0.2 uM incubated for 48 hrs by Annexin V-FITC/PI staining based flow cytometric analysis (reference value: 95.84%); assay type: functional; details: read-out: Activity
MDA-MB-231 [14] = assay: Induction of apoptosis in human MDA-MB-231 cells assessed as viable cells at 0.4 uM incubated for 48 hrs by Annexin V-FITC/PI staining based flow cytometric analysis (reference value: 95.84%); assay type: functional; details: read-out: Activity
MDA-MB-231 [15] = assay: Induction of apoptosis in human MDA-MB-231 cells assessed as early apoptotic cells at 0.4 uM incubated for 48 hrs by Annexin V-FITC/PI staining based flow cytometric analysis (reference value: 1.58%); assay type: functional
MDA-MB-231 [16] = assay: Induction of apoptosis in human MDA-MB-231 cells assessed as late apoptotic cells at 0.4 uM incubated for 48 hrs by Annexin V-FITC/PI staining based flow cytometric analysis (reference value: 1.49%); assay type: functional
MDA-MB-231 [17] = assay: Induction of apoptosis in human MDA-MB-231 cells assessed as necrotic cells at 0.4 uM incubated for 48 hrs by Annexin V-FITC/PI staining based flow cytometric analysis (reference value: 1.08%); assay type: functional
MDA-MB-231 [18] = assay: Inhibition of cell migration in human MDA-MB-231 cells at 0.15 to 0.6 uM by wound healing assay; assay type: functional, cell-based; details: dose 0.15-0.6 µM, time 24-48 hrs, TDE = time-dependent effect
How it was run: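 MDA-MB-231 cells (2×10^6/well) were grown to confluence and the monolayer was scratched with a pipette tip. Cells were washed with PBS, kept in serum-free medium and treated with DMSO or compound at 0.15, 0.3 or 0.6 μM for 48 h. Wound closure was photographed by inverted microscope at 24 and 48 h.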

[19] = Intrinsic clearance in rat liver microsomes at 1 uM measured after 60 mins in presence of NADPH by LC-MS/MS analysis; assay type: ADME, Microsome; details: read-out: CLH
How it was run: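 Rat liver microsomes (0.5 mg/mL) were incubated at 37 °C with 1 μM compound in 100 mM potassium phosphate, pH 7.4, with 10 mM MgCl2. Reaction was started with prewarmed NADPH cofactor and sampled at 0, 5, 10, 20, 30 and 60 min. Protein was precipitated with cold acetonitrile and supernatants analysed by LC-MS/MS to give half-life, 1 h remaining and intrinsic clearance.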

[20] = Half life in rat liver microsomes at 1 uM measured up to 60 mins in presence of NADPH by LC-MS/MS analysis; assay type: ADME, Microsome
How it was run: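 Rat liver microsomes (0.5 mg/mL) were incubated with 1 μM test compound at 37 °C in potassium phosphate buffer (pH 7.4, 100 mM, 10 mM MgCl2). The reaction was started with prewarmed NADPH cofactor (1 mmol). It was sampled at 0, 5, 10, 20, 30 and 60 min and quenched with cold acetonitrile. Protein was removed by centrifugation and the supernatant analysed by LC-MS/MS.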

A549 [21] = assay: Antiproliferative activity against human A549 cells assessed as cell viability at 0.1 uM measured after 24 hrs by MTT assay (reference value: 100%); assay type: functional; details: read-out: Activity
MDA-MB-231 [22] = assay: Antiproliferative activity against human MDA-MB-231 cells assessed as cell viability at 0.1 uM measured after 24 hrs by MTT assay (reference value: 100%); assay type: functional; details: read-out: Activity
MDA-MB-231 [23] = assay: Antiproliferative activity against human MDA-MB-231 cells assessed as cell viability at 0.5 uM measured after 24 hrs by MTT assay (reference value: 100%); assay type: functional; details: read-out: Activity
MDA-MB-231 [24] = assay: Antiproliferative activity against human MDA-MB-231 cells assessed as cell viability at 0.5 uM measured after 72 hrs by MTT assay (reference value: 100%); assay type: functional; details: read-out: Activity
MDA-MB-231 [25] = assay: Antiproliferative activity against human MDA-MB-231 cells assessed as reduction in cell viability at 0.1 to 2.5 uM by MTT assay; assay type: functional, cell-based; details: dose 0.1-2.5 µM, time 24-72 hrs, TDE = time-dependent effect

Sequence of ALK tyrosine kinase receptor (Homo sapiens) (Q9UM73 19-1620 limits assumed): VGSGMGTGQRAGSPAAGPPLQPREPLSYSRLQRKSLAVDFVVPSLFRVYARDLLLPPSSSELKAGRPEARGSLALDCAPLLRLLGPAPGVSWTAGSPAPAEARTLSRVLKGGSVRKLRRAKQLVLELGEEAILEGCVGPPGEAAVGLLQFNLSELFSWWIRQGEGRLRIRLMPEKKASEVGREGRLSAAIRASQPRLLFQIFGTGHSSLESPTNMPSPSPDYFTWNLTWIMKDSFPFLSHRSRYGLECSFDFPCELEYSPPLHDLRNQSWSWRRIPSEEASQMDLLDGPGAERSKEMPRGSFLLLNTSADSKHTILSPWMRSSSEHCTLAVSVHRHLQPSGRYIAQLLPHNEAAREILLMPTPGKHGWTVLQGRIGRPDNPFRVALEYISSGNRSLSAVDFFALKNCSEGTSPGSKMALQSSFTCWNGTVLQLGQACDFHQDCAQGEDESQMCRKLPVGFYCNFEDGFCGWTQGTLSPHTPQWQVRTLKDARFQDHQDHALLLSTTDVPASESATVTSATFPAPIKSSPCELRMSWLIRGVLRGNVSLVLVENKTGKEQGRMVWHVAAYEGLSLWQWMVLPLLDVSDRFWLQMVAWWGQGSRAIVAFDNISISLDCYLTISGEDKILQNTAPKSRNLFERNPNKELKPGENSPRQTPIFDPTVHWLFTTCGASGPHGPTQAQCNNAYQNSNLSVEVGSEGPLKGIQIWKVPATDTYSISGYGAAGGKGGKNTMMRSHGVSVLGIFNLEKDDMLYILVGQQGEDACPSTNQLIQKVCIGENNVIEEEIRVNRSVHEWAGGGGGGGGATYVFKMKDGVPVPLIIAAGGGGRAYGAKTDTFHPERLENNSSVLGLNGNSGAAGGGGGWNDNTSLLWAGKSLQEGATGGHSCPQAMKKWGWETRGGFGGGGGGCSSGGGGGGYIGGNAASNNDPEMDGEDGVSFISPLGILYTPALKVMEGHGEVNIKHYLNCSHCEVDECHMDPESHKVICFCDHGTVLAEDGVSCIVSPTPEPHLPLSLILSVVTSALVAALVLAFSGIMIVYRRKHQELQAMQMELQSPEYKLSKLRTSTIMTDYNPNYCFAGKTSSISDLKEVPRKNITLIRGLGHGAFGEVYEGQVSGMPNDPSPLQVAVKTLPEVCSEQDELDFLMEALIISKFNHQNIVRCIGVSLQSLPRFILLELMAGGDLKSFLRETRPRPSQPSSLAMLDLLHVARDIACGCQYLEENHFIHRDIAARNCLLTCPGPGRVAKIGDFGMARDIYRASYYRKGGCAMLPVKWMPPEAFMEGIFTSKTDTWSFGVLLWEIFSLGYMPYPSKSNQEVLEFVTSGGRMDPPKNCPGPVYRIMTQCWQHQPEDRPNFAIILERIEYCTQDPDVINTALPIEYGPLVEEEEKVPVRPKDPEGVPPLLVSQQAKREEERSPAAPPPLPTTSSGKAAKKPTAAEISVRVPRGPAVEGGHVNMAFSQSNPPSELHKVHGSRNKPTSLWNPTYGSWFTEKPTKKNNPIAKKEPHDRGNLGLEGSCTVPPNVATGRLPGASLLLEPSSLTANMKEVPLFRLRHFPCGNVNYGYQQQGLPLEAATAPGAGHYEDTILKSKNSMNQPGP
Sequence of Proto-oncogene tyrosine-protein kinase receptor Ret (Homo sapiens) (P07949 whole entry, the tested form may be a part): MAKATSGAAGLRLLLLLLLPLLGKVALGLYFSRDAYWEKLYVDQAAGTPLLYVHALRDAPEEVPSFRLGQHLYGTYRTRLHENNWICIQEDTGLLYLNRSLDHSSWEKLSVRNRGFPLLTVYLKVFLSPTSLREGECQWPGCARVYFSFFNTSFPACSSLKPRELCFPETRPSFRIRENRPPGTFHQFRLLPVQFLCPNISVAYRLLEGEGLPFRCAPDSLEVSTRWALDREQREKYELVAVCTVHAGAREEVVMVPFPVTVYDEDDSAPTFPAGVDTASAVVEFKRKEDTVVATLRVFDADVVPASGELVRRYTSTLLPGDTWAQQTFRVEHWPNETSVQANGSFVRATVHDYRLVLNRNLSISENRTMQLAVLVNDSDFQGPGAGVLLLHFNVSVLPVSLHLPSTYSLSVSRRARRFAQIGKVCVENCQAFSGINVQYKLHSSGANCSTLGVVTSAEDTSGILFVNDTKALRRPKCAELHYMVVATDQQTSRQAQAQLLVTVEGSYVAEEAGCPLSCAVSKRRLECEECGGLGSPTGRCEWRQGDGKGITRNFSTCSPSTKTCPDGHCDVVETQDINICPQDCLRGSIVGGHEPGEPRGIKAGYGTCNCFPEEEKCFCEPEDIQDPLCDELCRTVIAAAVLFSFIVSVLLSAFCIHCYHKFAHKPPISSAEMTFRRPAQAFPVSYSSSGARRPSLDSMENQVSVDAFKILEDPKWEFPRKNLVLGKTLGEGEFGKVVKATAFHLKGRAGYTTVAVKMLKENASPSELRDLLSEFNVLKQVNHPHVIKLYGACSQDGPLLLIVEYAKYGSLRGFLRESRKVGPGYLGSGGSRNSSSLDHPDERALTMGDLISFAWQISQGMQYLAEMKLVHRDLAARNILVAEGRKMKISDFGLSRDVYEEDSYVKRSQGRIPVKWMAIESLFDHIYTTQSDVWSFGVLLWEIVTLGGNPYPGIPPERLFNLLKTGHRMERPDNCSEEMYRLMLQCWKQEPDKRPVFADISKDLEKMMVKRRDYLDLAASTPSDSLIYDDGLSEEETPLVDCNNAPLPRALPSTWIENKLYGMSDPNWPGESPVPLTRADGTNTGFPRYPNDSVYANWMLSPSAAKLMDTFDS
Sequence of Serine/threonine-protein kinase PAK 1 (Homo sapiens) (Q13153 whole entry, the tested form may be a part): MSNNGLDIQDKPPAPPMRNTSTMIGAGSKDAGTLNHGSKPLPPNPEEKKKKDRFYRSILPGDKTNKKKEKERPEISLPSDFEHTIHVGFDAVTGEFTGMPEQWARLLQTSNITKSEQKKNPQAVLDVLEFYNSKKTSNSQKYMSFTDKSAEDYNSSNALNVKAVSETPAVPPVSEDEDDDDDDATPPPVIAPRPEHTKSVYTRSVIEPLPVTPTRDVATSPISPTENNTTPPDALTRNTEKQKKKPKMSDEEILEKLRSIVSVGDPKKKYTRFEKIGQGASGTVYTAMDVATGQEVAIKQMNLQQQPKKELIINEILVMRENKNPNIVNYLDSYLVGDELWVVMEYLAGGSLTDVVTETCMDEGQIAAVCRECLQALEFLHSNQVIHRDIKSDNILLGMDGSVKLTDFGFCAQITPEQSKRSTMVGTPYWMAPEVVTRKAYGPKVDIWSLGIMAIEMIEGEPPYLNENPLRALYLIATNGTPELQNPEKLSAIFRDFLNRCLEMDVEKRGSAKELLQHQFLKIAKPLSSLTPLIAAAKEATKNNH
Sequence of Calcium/calmodulin-dependent protein kinase kinase 2 (Homo sapiens) (Q96RR4 2-588 limits assumed): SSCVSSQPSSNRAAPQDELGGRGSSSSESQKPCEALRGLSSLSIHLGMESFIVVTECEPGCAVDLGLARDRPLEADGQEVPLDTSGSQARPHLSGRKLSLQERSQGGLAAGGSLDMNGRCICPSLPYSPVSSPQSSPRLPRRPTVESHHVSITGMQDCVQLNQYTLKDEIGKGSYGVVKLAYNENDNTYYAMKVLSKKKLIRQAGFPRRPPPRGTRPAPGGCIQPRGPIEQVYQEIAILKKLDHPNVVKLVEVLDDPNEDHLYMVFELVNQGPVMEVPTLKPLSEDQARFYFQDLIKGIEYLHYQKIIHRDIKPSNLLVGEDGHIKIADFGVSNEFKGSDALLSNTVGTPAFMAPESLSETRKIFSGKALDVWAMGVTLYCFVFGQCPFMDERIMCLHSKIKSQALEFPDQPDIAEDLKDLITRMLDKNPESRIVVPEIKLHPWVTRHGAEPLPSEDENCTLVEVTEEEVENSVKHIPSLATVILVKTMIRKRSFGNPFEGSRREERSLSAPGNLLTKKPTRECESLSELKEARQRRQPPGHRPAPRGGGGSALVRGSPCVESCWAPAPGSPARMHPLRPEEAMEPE
Sequence of Homeodomain-interacting protein kinase 3 (Homo sapiens) (Q9H422 whole entry, looked up, the tested form may be a part): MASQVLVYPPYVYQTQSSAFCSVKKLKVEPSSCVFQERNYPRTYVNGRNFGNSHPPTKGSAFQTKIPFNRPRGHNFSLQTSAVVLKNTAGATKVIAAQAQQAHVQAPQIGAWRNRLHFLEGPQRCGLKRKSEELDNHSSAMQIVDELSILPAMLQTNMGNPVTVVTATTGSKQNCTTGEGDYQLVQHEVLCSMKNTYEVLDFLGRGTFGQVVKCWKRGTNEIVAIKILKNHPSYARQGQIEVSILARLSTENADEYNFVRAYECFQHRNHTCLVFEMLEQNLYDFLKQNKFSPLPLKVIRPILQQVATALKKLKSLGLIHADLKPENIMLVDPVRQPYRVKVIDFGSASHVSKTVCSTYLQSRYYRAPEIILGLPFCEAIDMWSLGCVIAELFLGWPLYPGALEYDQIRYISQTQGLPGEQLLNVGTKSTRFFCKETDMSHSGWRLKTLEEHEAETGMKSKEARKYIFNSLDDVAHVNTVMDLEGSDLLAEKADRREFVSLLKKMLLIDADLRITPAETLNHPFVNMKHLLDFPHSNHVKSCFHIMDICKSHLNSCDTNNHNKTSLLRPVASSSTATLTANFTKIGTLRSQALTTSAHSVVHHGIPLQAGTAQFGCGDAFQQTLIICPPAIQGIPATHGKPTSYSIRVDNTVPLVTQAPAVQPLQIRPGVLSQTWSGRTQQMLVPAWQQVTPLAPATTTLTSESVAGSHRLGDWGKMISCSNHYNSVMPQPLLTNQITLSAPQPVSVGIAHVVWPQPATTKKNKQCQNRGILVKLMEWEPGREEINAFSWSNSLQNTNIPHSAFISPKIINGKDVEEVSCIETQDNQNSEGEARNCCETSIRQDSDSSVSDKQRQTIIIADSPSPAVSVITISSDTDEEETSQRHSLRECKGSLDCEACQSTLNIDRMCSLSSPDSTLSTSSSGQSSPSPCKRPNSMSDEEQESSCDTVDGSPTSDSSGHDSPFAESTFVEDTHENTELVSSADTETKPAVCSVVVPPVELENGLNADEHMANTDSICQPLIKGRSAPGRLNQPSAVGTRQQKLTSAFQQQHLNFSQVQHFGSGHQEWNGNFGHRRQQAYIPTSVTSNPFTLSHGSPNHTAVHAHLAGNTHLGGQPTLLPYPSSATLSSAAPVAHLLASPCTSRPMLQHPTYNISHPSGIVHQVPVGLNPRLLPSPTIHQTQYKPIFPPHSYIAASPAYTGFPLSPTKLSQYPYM

- IC50 (A549 [1]): 270 nM
- inhibition [2]: 95%
- inhibition [3]: 88%
- inhibition [4]: 51%
- inhibition [5]: 77%
- inhibition [6]: 66%
- inhibition [7]: 72%
- inhibition [8]: 27%
- inhibition [9]: 1%
- inhibition [10]: 67%
- inhibition [11]: 97%
- inhibition [12]: 33%
- microsomal CLint at 1 µM [19]: 10.4 µL/min/mg
- half-life at 1 µM [20]: 2.23 h
SMILES: COc1ccccc1-c1csc2cnc(Nc3ccc(C(=O)NC4CCNCC4)c(F)c3)nc12
- viability at 0.2 µM (MDA-MB-231 [13]): 75%
- viability at 0.4 µM (MDA-MB-231 [14]): 53.8%
- Activity (MDA-MB-231 [15]): 15.61%
- Activity (MDA-MB-231 [16]): 26.21%
- Activity (MDA-MB-231 [17]): 4.4%
- inhibition (MDA-MB-231 [18]): Tde
- viability at 0.1 µM (A549 [21]): 96.4%
- viability at 0.1 µM (MDA-MB-231 [22]): 97.6%
- viability at 0.5 µM (MDA-MB-231 [23]): 73.7%
- viability at 0.5 µM (MDA-MB-231 [24]): 31%
- Activity (MDA-MB-231 [25]): Tde

From ChEMBL document CHEMBL4765248, “Design, synthesis, biological evaluation and molecular docking study of novel thieno[3,2-d]pyrimidine derivatives as potent FAK inhibitors” (Eur J Med Chem, 2020)
